Measured values pooled from the literature.
Compare with care: the assays were run in different laboratories.
BCL2L2: Bcl-2-like protein 2 (BCL2L2, Homo sapiens, UniProt Q92843)
Enoyl-[acyl-carrier-protein] reductase [NADPH] FabI: Enoyl-[acyl-carrier-protein] reductase [NADPH] FabI (Staphylococcus aureus, UniProt Q6GI75)
CYP1A1: Cytochrome P450 1A1 (CYP1A1, Homo sapiens, UniProt P04798)

| SMILES | target | assay | setting | Ki [nM] |
| --- | --- | --- | --- | --- |
| CC[C@H](C)[C@H](NC(=O)[C@H](CCC(=O)O)NC(=O)[C@H](CC(=O)O)NC(=O)CNC(=O)[C@H](CC(C)C)NC(=O)[C@H](CCCNC(=N)N)NC(=O)[C@H](CCC(N)=O)NC(=O)[C@H](CC(C)C)NC(=O)[C@H](CO)NC(=O)[C@H](CCC(N)=O)NC(=O)[C@@H](NC(=O)[C@H](CC(C)C)NC(=O)[C@H](Cc1c[nH]c2ccccc12)NC(=O)[C@@H](NC(=O)[C@H](CCC(=O)O)NC(=O)[C@@H]1CCCN1C(=O)[C@H](CCCNC(=N)N)NC(C)=O)[C@@H](C)CC)[C@@H](C)O)C(=O)N[C@@H](CC(N)=O)C(=O)N[C@@H](C)C(=O)N[C@@H](Cc1ccc(O)cc1)C(=O)N[C@@H](Cc1ccc(O)cc1)C(=O)N[C@@H](C)C(=O)N[C@@H](CCCNC(=N)N)C(N)=O | BCL2L2 | ligand displacement, FP | – | 360 |
| CCc1cc(O)c(Oc2cccnc2F)cc1F | Enoyl-[acyl-carrier-protein] reductase [NADPH] FabI | enzyme activity, inhibitor | – | 0.35 |
| COc1cc(O)c(CC=C(C)C)c(O)c1C(=O)/C=C/c1ccc(O)cc1 | CYP1A1 | enzyme activity, inhibitor, fluorescence | 15 min, pH 7.4 | 110 |
| CCc1cc(O)c(Oc2ccc(C(N)=O)cc2F)cc1F | Enoyl-[acyl-carrier-protein] reductase [NADPH] FabI | enzyme activity, inhibitor | – | 0.08 |
| CCn1c(-c2nc3cc(C(=O)N4CCC[C@@H](N)C4)cc(OC)c3n2C)cc2cccnc21 | Protein-arginine deiminase type-1 (PADI1, Homo sapiens, UniProt Q9ULC6) | enzyme activity, inhibitor | – | 570000 |
| O=c1cc(-c2ccccc2)oc2c1ccc1ccccc12 | CYP1A1 | enzyme activity, inhibitor, fluorescence | 6 min, pH 7.6 | 43 |
| CC(C)=CCc1c(O)cc(O)c2c1O[C@H](c1ccc(O)cc1)CC2=O | CYP1A1 | enzyme activity, inhibitor, fluorescence | 15 min, pH 7.4 | 200 |
| CC[C@H](C)[C@H](NC(=O)[C@H](CCC(=O)O)NC(=O)[C@H](CC(=O)O)NC(=O)CNC(=O)[C@H](CC(C)C)NC(=O)[C@H](CCCNC(=N)N)NC(=O)[C@H](CCCNC(=N)N)NC(=O)[C@H](CC(C)C)NC(=O)CNC(=O)[C@H](CCC(N)=O)NC(=O)[C@@H](NC(=O)[C@H](CCSC)NC(=O)[C@H](Cc1c[nH]c2ccccc12)NC(=O)[C@@H](NC(=O)[C@H](CCC(=O)O)NC(=O)[C@@H]1CCCN1C(=O)[C@H](CCCNC(=N)N)NC(C)=O)[C@@H](C)CC)[C@@H](C)O)C(=O)N[C@@H](CC(N)=O)C(=O)N[C@@H](C)C(=O)N[C@@H](Cc1ccc(O)cc1)C(=O)N[C@@H](Cc1ccc(O)cc1)C(=O)N[C@@H](C)C(=O)N[C@@H](CCCNC(=N)N)C(N)=O | BCL2L2 | ligand displacement, FP | – | 1500 |
| NCCCC[C@H](NC(=O)[C@@H]1CCCN1C(=O)[C@@H]1CSSC[C@H](NC(=O)CNC(=O)CNC(=O)CN)C(=O)N[C@@H](Cc2ccc(O)cc2)C(=O)N[C@@H](Cc2ccccc2)C(=O)N[C@@H](CCC(N)=O)C(=O)N[C@@H](CC(N)=O)C(=O)N1)C(=O)NCC(N)=O | Vasopressin V1a receptor (AVPR1A, Homo sapiens, UniProt P37288) | ligand displacement, radioligand | cell membranes | 1100 |
| C[C@H]1Oc2cc(cnc2N)-c2c(nn(C)c2C#N)CN(C)C(=O)c2ccc(F)cc21 | Dual specificity mitogen-activated protein kinase kinase 1 (MAP2K1, Homo sapiens, UniProt Q02750) | cell-free assay | lysate | 128 |
| C#Cc1ccc(-c2cc(=O)c3ccccc3o2)cc1 | CYP1A1 | enzyme activity, inhibitor, fluorescence | 6 min, pH 7.6 | 39 |
| O=C(O)CCC(NC(=O)NC(CCCCNC(=O)CCCCCCC(=O)NC(CCCCNC(=O)CN1CCN(CC(=O)O)CCN(CC(=O)O)CCN(CC(=O)O)CC1)C(=O)OCc1ccccc1)C(=O)O)C(=O)O.[Ga+3] (stereo not drawn) | Glutamate carboxypeptidase 2 (FOLH1, Homo sapiens, UniProt Q04609) | enzyme activity, inhibitor, fluorescence | – | 29 |
